Experimental findings from publication PMC6468299 (Nucleic Acids Research, 2019) are described below.

Where two headings read alike, the source gives them in different places. Some results are limits rather than exact numbers.

One data set deals with T1, DNA polymerase α (Pol-α) (Homo sapiens, UniProt P09884).
T1 sequence (P09884 1-1462): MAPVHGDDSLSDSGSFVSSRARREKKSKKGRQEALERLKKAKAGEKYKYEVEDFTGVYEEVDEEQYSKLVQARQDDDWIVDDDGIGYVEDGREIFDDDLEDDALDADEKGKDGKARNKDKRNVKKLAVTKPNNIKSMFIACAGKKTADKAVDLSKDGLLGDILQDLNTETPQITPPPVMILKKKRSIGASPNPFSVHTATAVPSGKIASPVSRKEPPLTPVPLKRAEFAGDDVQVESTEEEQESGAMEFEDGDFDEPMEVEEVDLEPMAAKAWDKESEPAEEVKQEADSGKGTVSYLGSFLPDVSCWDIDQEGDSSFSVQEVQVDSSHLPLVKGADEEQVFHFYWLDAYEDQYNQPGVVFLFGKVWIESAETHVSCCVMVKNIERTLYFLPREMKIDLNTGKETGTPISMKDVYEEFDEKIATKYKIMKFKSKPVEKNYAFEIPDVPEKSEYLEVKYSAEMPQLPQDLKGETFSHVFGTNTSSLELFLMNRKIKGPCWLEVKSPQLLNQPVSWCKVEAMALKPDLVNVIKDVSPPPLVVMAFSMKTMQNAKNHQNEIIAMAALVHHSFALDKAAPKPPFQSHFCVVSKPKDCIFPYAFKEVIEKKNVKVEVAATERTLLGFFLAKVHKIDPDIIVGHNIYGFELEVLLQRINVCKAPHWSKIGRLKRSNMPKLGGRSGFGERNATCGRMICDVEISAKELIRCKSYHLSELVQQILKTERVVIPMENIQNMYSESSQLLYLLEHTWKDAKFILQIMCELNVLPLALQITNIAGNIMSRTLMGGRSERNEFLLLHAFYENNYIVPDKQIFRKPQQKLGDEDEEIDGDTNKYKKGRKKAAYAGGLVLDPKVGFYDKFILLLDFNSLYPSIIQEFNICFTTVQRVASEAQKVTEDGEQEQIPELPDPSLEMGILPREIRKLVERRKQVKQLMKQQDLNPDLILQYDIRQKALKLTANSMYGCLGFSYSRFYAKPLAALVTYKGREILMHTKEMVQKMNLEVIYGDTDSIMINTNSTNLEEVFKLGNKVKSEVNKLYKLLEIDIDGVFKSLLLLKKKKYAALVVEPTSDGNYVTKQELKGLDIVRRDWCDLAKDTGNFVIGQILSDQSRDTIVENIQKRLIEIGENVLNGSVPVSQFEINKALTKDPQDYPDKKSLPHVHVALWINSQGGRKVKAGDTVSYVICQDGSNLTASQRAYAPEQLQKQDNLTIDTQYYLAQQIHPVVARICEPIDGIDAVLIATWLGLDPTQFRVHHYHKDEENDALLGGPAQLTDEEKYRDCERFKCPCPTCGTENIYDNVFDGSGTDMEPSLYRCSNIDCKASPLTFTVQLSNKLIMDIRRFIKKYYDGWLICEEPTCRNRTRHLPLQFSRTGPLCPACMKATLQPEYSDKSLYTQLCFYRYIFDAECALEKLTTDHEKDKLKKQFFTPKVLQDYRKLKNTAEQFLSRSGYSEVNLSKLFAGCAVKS
The experiment in a line: DNA polymerase inhibition assay, Pol-α. In kind it is biochemical.

The target of a further data set is T2, DNA polymerase γ (Pol-γ) (Homo sapiens, UniProt P54098).
T2 sequence (P54098 1-1239): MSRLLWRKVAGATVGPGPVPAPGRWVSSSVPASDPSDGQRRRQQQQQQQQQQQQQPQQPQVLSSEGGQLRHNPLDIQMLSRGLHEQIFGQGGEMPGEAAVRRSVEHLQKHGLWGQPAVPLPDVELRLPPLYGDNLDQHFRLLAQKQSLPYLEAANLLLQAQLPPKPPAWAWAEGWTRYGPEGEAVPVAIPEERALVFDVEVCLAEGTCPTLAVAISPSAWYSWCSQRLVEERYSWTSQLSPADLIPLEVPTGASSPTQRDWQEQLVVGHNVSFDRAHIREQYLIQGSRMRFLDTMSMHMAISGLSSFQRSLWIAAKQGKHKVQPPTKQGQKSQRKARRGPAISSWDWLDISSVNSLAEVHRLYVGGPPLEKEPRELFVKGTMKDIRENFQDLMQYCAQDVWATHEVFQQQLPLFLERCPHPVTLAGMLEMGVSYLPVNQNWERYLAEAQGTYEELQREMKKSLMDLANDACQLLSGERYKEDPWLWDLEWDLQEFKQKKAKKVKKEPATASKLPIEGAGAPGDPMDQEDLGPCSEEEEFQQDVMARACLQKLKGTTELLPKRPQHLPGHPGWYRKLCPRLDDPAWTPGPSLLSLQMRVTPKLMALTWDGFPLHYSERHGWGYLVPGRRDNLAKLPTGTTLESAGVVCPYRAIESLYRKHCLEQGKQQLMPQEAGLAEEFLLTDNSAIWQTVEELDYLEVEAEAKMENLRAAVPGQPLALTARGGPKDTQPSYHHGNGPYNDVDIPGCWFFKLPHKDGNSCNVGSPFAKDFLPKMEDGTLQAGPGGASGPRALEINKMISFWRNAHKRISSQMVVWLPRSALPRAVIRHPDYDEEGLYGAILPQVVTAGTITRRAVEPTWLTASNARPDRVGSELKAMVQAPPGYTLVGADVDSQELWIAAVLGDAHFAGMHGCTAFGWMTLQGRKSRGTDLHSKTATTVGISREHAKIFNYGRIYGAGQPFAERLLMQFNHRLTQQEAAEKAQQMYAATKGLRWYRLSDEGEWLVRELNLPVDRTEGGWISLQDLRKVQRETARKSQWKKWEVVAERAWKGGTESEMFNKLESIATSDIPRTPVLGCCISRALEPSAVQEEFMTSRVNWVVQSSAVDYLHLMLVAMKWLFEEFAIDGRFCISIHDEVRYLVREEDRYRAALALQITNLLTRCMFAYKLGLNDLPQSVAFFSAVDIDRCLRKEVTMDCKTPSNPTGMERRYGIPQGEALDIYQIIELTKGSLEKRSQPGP
The experiment in a line: DNA polymerase inhibition assay, Pol-γ. It is filed as biochemical. The following applies: 1 h, 3H-dTTP incorporation. The gist of the method: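 Reactions contained 25 μM each dATP/dCTP/dGTP, 25 nM TTP plus 1 μCi ³H-TTP, 160 nM template/primer, and serially diluted test nucleotide (0–200 μM). Incubation was 1 h at 37°C, stopped with TCA (10% final). DNA was precipitated 40 min at 4°C, washed and scintillation-counted; inhibition was taken from reduced radioactivity.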

For a further data set, the target named is DNA polymerase β (Pol-β) (Homo sapiens, UniProt P06746). The experiment in a line: DNA polymerase inhibition assay, Pol-β. It is filed as biochemical. The note with it: 1 h, 3H-dTTP incorporation. The gist of the method:
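Reactions contained 25 μM each dATP/dCTP/dGTP, 25 nM TTP plus 1 μCi ³H-TTP, 160 nM template/primer, and serially diluted test nucleotide (0–200 μM). Incubation was 1 h at 37°C. DNA was TCA-precipitated, washed and counted; inhibition was taken from reduced incorporation. ddNTPs served as positive control.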

Data set [1] in a line: Cytotoxicity, sulforhodamine B assay, SNB-78. It is filed as cell-based, human. The note with it: human, SNB-78 cells (CNS), day 11. The gist of the method:
(§1)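 Cells were grown 1 week in glucose- or galactose-containing medium, then seeded in 96-well plates. iCell cardiomyocytes were seeded on gelatin-coated plates and grown 5 days. Test compounds in 1:1 ethanol:water were added at each media change on days 0, 3, 7 and 10 (four doses), at up to 250 μM. Final ethanol was 2.5% at 250 μM and 1% otherwise. Total protein was read by sulforhodamine B on day 11. CC50 was fitted from triplicates.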
A general note: In SRB staining, fixed cells bind dye roughly in proportion to their protein.

The subject of a further data set is SNB-78 (CNS). The experiment in a line: Cytotoxicity, sulforhodamine B assay, SNB-78. The following applies: SNB-78. In kind it is cell-based, human. The gist of the method:
as §1

The nature of data set [2]: Cytotoxicity, sulforhodamine B assay, COLO 205. The note with it: human, COLO 205 cells (intestine), day 11. In kind it is cell-based, human. The gist of the method: as §1
The nature of data set [3]: Cytotoxicity, sulforhodamine B assay, SkMC. It is filed as cell-based, human. The note with it: human, SkMC cells (muscle), CC50, SkMC, day 11. The gist of the method: as §1
Data set [4] is described as follows: Cytotoxicity, sulforhodamine B assay, iCell cardiomyocytes. In kind it is cell-based. The following applies: human, iCell cardiomyocytes (heart). In a few lines: as §1
Data set [5] in a line: Cytotoxicity, sulforhodamine B assay, HepG2. The following applies: human, HepG2 cells (liver), day 11, four doses. In kind it is cell-based, human. In a few lines:
as §1

Data set [6] can be described thus: Cytotoxicity, sulforhodamine B assay, Molt-4. In kind it is cell-based, human. The following applies: human, Molt-4 cells (blood), day 11. In a few lines: as §1
Data set [7] in a line: Cytotoxicity, sulforhodamine B assay, Caki-1. It is filed as cell-based, human. The note with it: human, Caki-1 cells (kidney), day 11. In a few lines: as §1
Setting [8] is: Pol-α, 1 h, 3H-dTTP incorporation.

What is called IC50 is the concentration that gives 50% inhibition. One may read the IC90 as the concentration needed for an effect of 90%. Low values mean greater potency, high ones weaker potency. For the compound `O=P(O)(O)OP(=O)(O)OP(=O)(O)OC[C@H]1O[C@@H](n2cnc3c(O)ncnc32)[C@H](F)[C@@H]1O` [2′-F-ITP], the IC50 against DNA polymerase α (Pol-α) (setting [8]), at DNA polymerase γ (Pol-γ) and at DNA polymerase β (Pol-β) was above 200 µM each time. Moreover, the IC90 on DNA polymerase α (Pol-α) (setting [8]), against DNA polymerase γ (Pol-γ) and at DNA polymerase β (Pol-β) was above 200 µM each time.
`C[C@@]1(CO)[C@H](O)CC[C@@]2(C)[C@H]1CC[C@H]1C[C@@H]3C[C@@]12CC[C@]3(O)CO` [Aphidicolin, reference compound] yielded an IC90 at DNA polymerase α (Pol-α) of 16.5 µM.
In general, CC50 refers to the concentration that lowers cell viability or growth by half. A high value points to better tolerance by the cells. Regarding `CC(C)OC(=O)[C@H](C)N[P@](=O)(OC[C@H]1O[C@@H](n2ccc(=O)[nH]c2=O)[C@](C)(F)[C@@H]1O)Oc1ccccc1` [SOF, Sofosbuvir], the CC50 at 11 days was 120 µM in data set [1] (CC50, SNB-78, Galactose media); above 250 µM in data set [1] (CC50, SNB-78, Glucose media); 123 µM in [2] (CC50, COLO 205, Galactose media); 155 µM in [2] (CC50, COLO 205, Glucose media); above 250 µM in data set [3] (Galactose media); above 250 µM in data set [3] (Glucose media). Moreover, the CC50 at 11 days in [4] is above 250 µM; in [5] (CC50, HepG2, Galactose media), 97 µM; in [5] (CC50, HepG2, Glucose media), 114 µM; in [6] (CC50, Molt-4, Galactose media) it was above 250 µM; in [6] (CC50, Molt-4, Glucose media), above 250 µM; in data set [7] (CC50, Caki-1, Galactose media), above 250 µM. In data set [7] (CC50, Caki-1, Glucose media), this compound gave a CC50 at 11 days above 250 µM. Further, the “decrease of CC50 in galactose compared to glucose media” value in the data set on SNB-78 (CNS) is 2–10 fold.
Turning to “dideoxy nucleoside 5′ triphosphates [ddNTP, reference compound]”, on DNA polymerase γ (Pol-γ), the IC50 was determined as 0.35 µM and the IC90 was 8.65 µM. On DNA polymerase β (Pol-β), this compound came in with an IC50 of 0.06 µM and an IC90 of 0.65 µM.
